HCV NS3 hel inh – inhibitors of HCV NS3 helicase, primary screen, biochemical, Cy5 molecular beacon fluorescence; 0.56% of 290,000 active; NS3 helicase DNA unwinding; Hepatitis C virus NS3 helicase; inhibition, % at 10.9 µM;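 active = inhibition above the mean of all tested compounds plus 3 SD, set per campaign, cut at about 35% in these data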;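 also: 0% = DMSO wells and 100% = thioflavine S control wells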
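assay system = NS3 helicase fragment of HCV | buffer or medium = MOPS pH 6.5, MgCl2, DTT, Tween20, BSA | timing = 60 min unwinding reaction at 25 °C after ATP addition | signal = Cy5 beacon fluorescence read at start and 1 h | read-out basis = % inhibition of unwinding | control set = low DMSO, high thioflavine S at 110 µM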
HCV core dimer – inhibitors of HCV core protein dimerization, primary screen, biochemical, TR-FRET, high-throughput | inhibition, % at 5 µM | TR-FRET GST/Flag-core106 dimerization, 1536-well | 0.33% of 300,000 active;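 active = inhibition above the mean of all tested compounds plus 3 SD, set per screening campaign, cut at about 45% in these data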
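Material: Tagged HCV core106 pair (GST and Flag) | Amount: GST-core106 13.5 nM, Flag-core106 17 nM | Medium: KF-containing HEPES buffer, pH 7.45, DTT, CHAPS, BSA | Reagent: Eu donor and XL665 acceptor anti-tag antibodies | Schedule: 4 h at 22.5 °C | Technique: Time-resolved FRET, ex 340 nm, em 617 and 671 nm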
UBC9 SUMO inh – inhibitors of in vitro SUMOylation cascade, primary screen, biochemical, HTRF, uHTS; AID 2006, 2009; 0.36% of 290,000 active; HTRF SUMOylation assay, SAE1/SAE2 + UBC9; SUMO-conjugating enzyme UBC9 (Homo sapiens), P63279; inhibition, % at 35 µM; in the data active = inhibition above about 50%, passing the limit was not always enough
Target sequence (P63279 whole entry, looked up): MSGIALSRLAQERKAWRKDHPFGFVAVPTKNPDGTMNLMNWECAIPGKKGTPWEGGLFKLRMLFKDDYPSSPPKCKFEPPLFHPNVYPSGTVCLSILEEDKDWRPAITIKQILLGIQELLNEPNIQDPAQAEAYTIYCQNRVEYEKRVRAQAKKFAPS
PHOSPHO1 inh – PubChem AID 1565; recombinant PHOSPHO1, absorbance phosphatase assay; inhibition, % at 13.3 µM; Phosphoethanolamine/phosphocholine phosphatase (Homo sapiens), Q8TCT1; 1.1% of 290,000 active; in the data active = inhibition above about 60%
Target sequence (Q8TCT1 whole entry, looked up): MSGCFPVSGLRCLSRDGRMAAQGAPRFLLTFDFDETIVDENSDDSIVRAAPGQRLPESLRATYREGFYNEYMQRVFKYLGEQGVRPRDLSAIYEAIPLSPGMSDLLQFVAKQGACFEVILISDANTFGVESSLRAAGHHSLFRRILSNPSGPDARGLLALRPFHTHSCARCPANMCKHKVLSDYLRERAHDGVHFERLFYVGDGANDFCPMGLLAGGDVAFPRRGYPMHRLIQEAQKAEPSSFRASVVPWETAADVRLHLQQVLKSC
IMP-1 inhibitor – IMP-1 metallo-beta-lactamase inhibitors, primary screen, biochemical, epi-absorbance readout, Pseudomonas aeruginosa enzyme; purified IMP-1, nitrocefin hydrolysis, epi-absorbance fluorescence; inhibition, % at 5.6 µM; 0.45% of 290,000 active; AID 1556, 2009;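 active = inhibition above the mean plus 3 SD of all compounds in the same screening run, cut at about 4.5% in these data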;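 also: 0% = IMP-1 with DMSO and 100% = DMSO wells lacking enzyme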
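assay system = purified recombinant IMP-1 metallo-beta-lactamase enzyme | schedule = 15 min preincubation plus 25 min reaction at 25 °C | signal = Epi-absorbance fluorescence, 480 nm excitation, 530 nm emission | read-out basis = percent inhibition from optical density relative to buffer-blank wells | controls = IMP-1 with DMSO as 0%, enzyme-free DMSO as 100%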
VIM-2 inhibitor – VIM-2 metallo-beta-lactamase inhibitors, primary screen, biochemical, epi-absorbance readout, Pseudomonas aeruginosa enzyme | purified VIM-2, nitrocefin hydrolysis, epi-absorbance fluorescence | inhibition, % at 5.6 µM | 0.89% of 290,000 active | AID 1527, 2009;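 active = inhibition above the mean of all tested compounds plus 3 SD, cutoff set per screening run, cut at about 7.5% in these data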;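 also: red hydrolysis product quenches plate fluorescence so inhibitors raise well fluorescence; 0% = enzyme with DMSO and 100% = DMSO without enzyme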
NS3 hel confirm – HCV NS3 helicase inhibitors, retest, confirmation, biochemical, Cy5 molecular beacon fluorescence, triplicate; NS3 helicase DNA unwinding; shares compounds with HCV NS3 hel inh; AID 1943, 2009; inhibition, % at 10.9 µM; 31% of 1,600 active;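 active = inhibition above the mean of all tested compounds plus 3 SD, cutoff set per campaign, cut at about 36% in these data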
FID counter trip – compounds displacing fluorescent DNA intercalator, artefact control for HCV NS3 helicase inhibitor project, biochemical, FID fluorescence, triplicate; AID 1945, 2009; DNA fluorescent intercalator displacement; inhibition, % at 7.9 µM; shares compounds with HCV NS3 hel inh; 4% of 1,600 active; in the data active = inhibition above about 37%;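 also: 0% = vehicle and 100% = reference compound; higher means more displacement of ethidium bromide from the DNA hairpin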
Active calls of the source: *; · = no result shown. In the library only some 3.1% were active in any assay of this set; here they are far more common.

SMILES	HCV NS3 hel inh	HCV core dimer	UBC9 SUMO inh	PHOSPHO1 inh	IMP-1 inhibitor	VIM-2 inhibitor	NS3 hel confirm	FID counter trip
O=C(C1=C(O)C(=O)N(CC2CCCO2)C1c1ccccc1)c1ccco1 (stereo unspecified)	16.1	5.3	8.2	23.2	-2.8	-0.7	·	·
COc1ccc(NC(=O)C(C)N2C(=O)C3CC=C(Cl)CC3C2=O)cc1 (stereo unspecified)	5.2	·	-1.3	-2.0	-2.4	-2.2	·	·
O=c1[nH]c(/C=C\c2cccc(Cl)c2)nc(O)c1[N+](=O)[O-]	36.5*	4.8	9.0	29.1	-6.6	-2.7	-11.8	1.0
COc1ccc(S(=O)(=O)N2CCOCC2)cc1NC(=O)c1cc2c(s1)CCCC2	4.1	-4.8	-17.8	-2.4	-0.6	0.4	·	·
Cc1ccc(C(=O)N/C(=C/c2ccco2)C(=O)N2CCC(C)CC2)cc1	46.6*	2.9	-6.7	-7.2	-1.8	-6.0	-18.7	-32.3
Cn1cccc1CC(=O)NNC(=S)Nc1ccccc1Cl	45.6*	14.3	-12.4	0.3	-2.7	-4.5	-9.1	13.0
Cc1cc(OC(=O)c2ccccc2C(F)(F)F)c([N+](=O)[O-])c(=O)[nH]1	7.9	-10.9	-2.7	25.4	-0.9	1.0	·	·
O=C1/C(=C\c2ccc(O)c(O)c2)SC(=S)N1Cc1ccccc1	69.0*	·	40.3	39.4	1.2	-0.9	59.4*	51.5*
COc1ccc(C)cc1NCc1cc(=O)oc2cc(-c3ccccc3)c(O)cc12	49.3*	12.6	10.3	-2.4	-3.0	-3.8	-0.1	9.6
Cc1ccc(NC(=S)Nc2cccc(-c3n[nH]c(=S)o3)c2)cc1	39.5*	-4.8	-5.7	-85.1	-6.0	-3.9	35.1	-6.0
COc1nc(N(C)C)nc(N(C#N)S(=O)(=O)c2ccc(C)cc2)n1	1.2	-1.5	23.5	·	0.1	1.2	·	·
C/C(=N\NC(=O)c1ccccc1)c1ccc(-n2ccnc2)cc1	8.4	-5.3	0.9	-3.9	-2.0	0.5	·	·
Cc1ccc(C)n1Cc1ccc(C(=O)O)cc1	37.8*	-47.3	5.7	21.5	-6.5	-1.1	79.8*	-1.4
O=C(O)CCCCCCCCCCCc1ccccc1	38.1*	-5.9	7.9	15.5	-0.3	-1.8	70.2*	-37.1
COc1ccc(/C(C)=N/NC(=S)NCCc2ccccc2)c(O)c1	42.5*	6.6	12.3	40.5	0.2	0.2	8.6	-5.1
OCCNCCNCc1ccccc1OCc1ccccc1	-7.4	-5.4	12.4	43.9	-3.0	-6.6	·	·
Clc1ccc(C2Nc3cccc4cccc(c34)N2)cc1	69.2*	18.1	28.2	29.5	-1.3	-2.8	-28.4	26.4
CCN=c1scc(-c2ccco2)n1/N=C/c1ccc(OC)c(O)c1	6.1	-11.0	-0.4	-7.4	-4.3	-4.2	·	·
COc1ccc(O)c(/C=N/NC(=S)NCCc2ccccc2)c1	28.7	-1.6	15.1	-30.5	-4.1	-1.8	·	·
Cc1ccccc1CN(C)CC(=O)NC(C)CCc1ccccc1 (stereo unspecified)	-11.1	2.3	3.5	30.3	-2.6	-2.1	·	·
COc1ccc(OC)c(NC(=O)Nc2nnc(N3CCCCC3C)s2)c1 (stereo unspecified)	38.6*	-1.9	12.9	28.1	0.6	0.7	-6.6	-13.4
O=C(Nc1ccc(N2CCCCC2)cc1)c1cccnc1	1.2	-5.7	2.8	-52.7	-3.1	-0.6	·	·
O=C1CSC(=S)N1c1cccc(O)c1	12.8	·	-18.5	32.6	2.2	2.9	·	·
